# NadD inh = inhibitors of S. aureus NadD, primary screen, biochemical, colorimetric, uHTS. Nicotinate-nucleotide adenylyltransferase NadD (Staphylococcus aureus N315). purified NadD enzyme, colorimetric absorbance read-out. inhibition, % at 20 µM. 360,000 tested, 0.78% active. AID 602399, 2012; in the data active means inhibition above about 26%
# rCAG binder = binders of r(CAG) RNA repeats, primary screen, biochemical, fluorescence; 370,000 tested, 1.3% active; r(CAG) RNA repeat, TO-PRO-1 dye displacement fluorescence; inhibition, % at 3 µM; AID 651821, 2012;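 active means inhibition above the plate cutoff, the mean of all test compounds on that plate plus 3 SD, cut at about 35% in these data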;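 further: 0% = DMSO alone and 100% = 100 µM mitoxantrone as full dye displacement; higher means more dye released from RNA so lower well fluorescence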
# Scp1 inh = Scp-1 phosphatase inhibitors, primary screen, biochemical, colorimetric, uHTS | Recombinant Scp1, phosphopeptide, malachite green phosphate absorbance | inhibition, % at 20 µM | 340,000 tested, 0.88% active | Carboxy-terminal domain RNA polymerase II polypeptide A small phosphatase 1 (Homo …;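 active means inhibition above about 50% at 20 µM, limit read from the data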;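 further: plate controls were DMSO wells with enzyme for no effect and wells lacking enzyme for full effect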
#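 Incubation: 45 min enzyme reaction at room temperature / System: truncated SCP-1 phosphatase (76-261aa) / Reagent: Phospho 17-mer peptide substrate / Buffer or medium: Acidic Tris acetate buffer with magnesium and detergent / Signal: absorbance at 630 nm / Doses: one concentration, 20 µM, with 1.0% DMSO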
# LMPTP inh = LMPTP phosphatase inhibitors, primary screen, biochemical, fluorescence intensity, uHTS; Low molecular weight phosphotyrosine protein phosphatase (Homo sapiens), P24666; 360,000 tested, 0.22% active; inhibition, % at 20 µM; AID 651560, 2012; recombinant LMPTP-A, OMFP fluorogenic substrate;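 active means compounds that cut the enzyme signal by at least half of the control window in the single-dose screen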;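 further: plate controls were DMSO wells with enzyme plus substrate for no effect and substrate without enzyme for full effect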
# Target sequence (P24666 whole entry, looked up): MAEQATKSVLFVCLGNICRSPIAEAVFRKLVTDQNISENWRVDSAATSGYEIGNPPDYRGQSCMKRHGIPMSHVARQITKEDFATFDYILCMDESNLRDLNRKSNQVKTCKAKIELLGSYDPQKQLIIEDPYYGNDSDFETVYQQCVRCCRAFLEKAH
#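 Test system – LMPTP-A enzyme · Amount – LMPTP-A at 0.625 nM final in the reaction · Buffer or medium – Bis-Tris pH 6.0, DTT, detergent · Reagent – OMFP 400 µM · Doses – single 20 µM dose · Schedule – reaction 50 min, room temperature, dark · Detection – fluorescence intensity of OMFP turnover product · Evaluation – percent inhibition versus substrate-only and uninhibited controls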
# STEP inh = STEP phosphatase inhibitors, primary screen, biochemical, fluorescence intensity, uHTS; 360,000 tested, 0.25% active; inhibition, % at 20 µM; recombinant STEP, OMFP fluorogenic substrate; AID 588621, 2011;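 active means inhibition at 20 µM, scaled per plate between control wells, above about 37%, limit read from the data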;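 further: 0% = DMSO with enzyme and substrate and 100% = substrate only without enzyme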
# Target sequence (P54829 whole entry, looked up): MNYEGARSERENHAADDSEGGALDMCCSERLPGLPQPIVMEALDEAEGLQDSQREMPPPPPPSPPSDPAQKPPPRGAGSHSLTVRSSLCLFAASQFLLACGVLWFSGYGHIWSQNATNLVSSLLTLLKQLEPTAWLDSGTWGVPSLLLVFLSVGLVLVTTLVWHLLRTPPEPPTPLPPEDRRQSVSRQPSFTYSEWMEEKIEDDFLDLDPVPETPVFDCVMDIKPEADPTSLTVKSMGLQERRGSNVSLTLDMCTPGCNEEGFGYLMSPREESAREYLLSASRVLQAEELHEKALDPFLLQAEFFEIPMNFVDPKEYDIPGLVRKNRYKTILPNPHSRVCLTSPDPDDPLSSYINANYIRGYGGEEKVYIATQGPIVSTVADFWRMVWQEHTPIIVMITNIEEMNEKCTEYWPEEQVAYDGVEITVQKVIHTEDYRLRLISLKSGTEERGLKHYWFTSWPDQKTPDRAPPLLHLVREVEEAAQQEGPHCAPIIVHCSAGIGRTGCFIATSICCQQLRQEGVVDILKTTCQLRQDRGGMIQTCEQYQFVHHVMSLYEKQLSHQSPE
#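 Material: STEP (striatal-enriched tyrosine phosphatase) enzyme, cell-free | Medium: 50 mM Bis-Tris pH 6.0 with 2.5 mM DTT and 0.005% Tween 20 | Read-out: Percent inhibition scaled to no-enzyme and uninhibited-enzyme controls, plate-pattern corrected | Signal: Fluorescence read at 480 nm ex / 540 nm em | Times: 20 min reaction, room temperature, in the dark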
# rCAG bind conf = small molecules binding CAG repeat RNA – biochemical, fluorescence, confirmation; shares compounds with rCAG binder; r(CAG) RNA repeat, TO-PRO-1 dye displacement fluorescence; inhibition, % at 3 µM; 4,300 tested, 70% active; AID 652065, 2013;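 active means inhibition above a per-plate cutoff, the mean inhibition of sample wells plus 3 SD, cut at about 35% in these data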;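 further: loss of TO-PRO-1 fluorescence as compound displaces dye from 1x1 AA loop RNA; 0% = DMSO only wells and 100% = 100 µM mitoxantrone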
# dCAG dye counter = displacement of TO-PRO-1 from CAG DNA duplex, counter-screen for rCAG RNA repeat binder project, biochemical, fluorescence, TO-PRO-1 dye, d(CAG) DNA oligo; 4,300 tested, 94% active; inhibition, % at 3 µM; shares compounds with rCAG binder; d(CAG) DNA oligo TO-PRO-1 dye displacement; AID 652068, 2013;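 active means inhibition above its plate's cutoff, the mean test-well inhibition plus 3 SD, cut at about 4.8% in these data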;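 further: 0% = DNA dye mix with DMSO and 100% = 100 µM mitoxantrone; hits displace the dye from DNA and so lower well fluorescence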
# dCAG dye DR = inhibitors of DNA CAG/GTC TO-PRO-1 complex, dose response, counter-screen for rCAG RNA repeat binder project, biochemical, fluorescence, TO-PRO-1 dye; shares compounds with rCAG binder; DNA CAG/GTC duplex TO-PRO-1 dye displacement fluorescence; IC50, µM; 250 tested, 20% active; AID 686960, 2013; in the data active means IC50 below about 10 µM
# Active calls of the source: *; i = inactive; x = no result given. Compounds with a hit are over-represented: about 2.6% of the library has one in this group of screens.
SMILES,NadD inh,rCAG binder,Scp1 inh,LMPTP inh,STEP inh,rCAG bind conf,dCAG dye counter,others
O=C(CSc1c2c(nc3cc(Cl)ccc13)CCCC2)NCCN1CCOCC1,-1,-6,-10,-2,2,x,x,
O=C(/C=C/c1ccccc1)NC(NC(=S)Nc1ccc(C(=O)O)cc1)C(Cl)(Cl)Cl (centres undefined),2,65*,-13,0,-1,56*,14*,
Cc1cc(Cl)ccc1Oc1ccccc1C(=O)CC#N,4,38*,-6,1,0,23,7.6*,
COc1ccc(C(=O)O)cc1S(=O)(=O)Nc1cc(C(F)(F)F)ccc1N1CCCCC1,6,46*,x,0,0,32,7.1*,
Nn1c(SCc2ccc(Br)cc2)nnc1-c1n[nH]c2c1CCC2,x,0,x,x,x,x,x,
CCCCCCCCN1C(=O)[C@@H](CC(=O)NCCCCc2ccccc2)C[C@@]2(C(=O)OC)C1=C[C@H](COCc1ccccc1)O[C@@H]2C,x,7,x,x,x,x,x,
COc1cc(/C=N/NC(=O)c2nc(-c3ccccc3)n(-c3ccccc3)n2)ccc1O,13,1,-2,1,-4,x,x,
Cc1noc(NS(=O)(=O)c2ccc(N/C=C\C(=O)c3ccc(F)cc3)cc2)c1C,1,36*,1,-1,2,43*,7.9*,
O=C(Nn1c(O)c(C=C2N=c3ccccc3=N2)sc1=S)c1ccccc1,-2,51*,-4,3,-1,23,9.6*,
COc1ccc(NS(=O)(=O)c2ccc(O)c(C(=O)OCC(=O)Nc3ccc4c(c3)OCCO4)c2)cc1,6,38*,-10,0,-1,28,11*,
CC(=O)Nc1cccc(NC(=O)c2ccc([N+](=O)[O-])cc2Cl)c1,-3,0,-6,-1,-2,x,x,
O=C(N[C@H](Cc1ccccc1)C(=O)NCc1ccc(OC(F)(F)F)cc1)[C@H]1O[C@@H](n2ccc(=O)[nH]c2=O)[C@H](O)[C@@H]1O,x,-2,x,x,x,x,x,
Cc1[nH]n(C(N)=S)c(=O)c1N=Nc1cccc(Cl)c1,1,7,-7,0,4,x,x,
COc1cc(OC)c(OC)cc1/C=C/C(=O)c1ccc(NS(=O)(=O)c2ccc(C)cc2)cc1,21,46*,-20,5,-6,39*,16*,
CCCCC[C@@H]1C=C(C(=O)O)[C@H](c2ccc(Cl)cc2)N1S(=O)(=O)c1ccc(C)cc1,8,79*,-12,1,0,64*,28*,
CC(C)CCN1C(=O)c2ccc(C(=O)Nc3cc(C(=O)O)cc(C(=O)O)c3)cc2C1=O,-6,30,-12,-1,4,x,x,
O=C(CSc1ncnc2scc(-c3ccccc3)c12)Nc1ccc(C(=O)O)cc1,4,35*,-11,1,8,35*,10*,
Cc1noc(NS(=O)(=O)c2ccc(NC(=O)c3oc4ccc(Cl)cc4c3C)cc2)c1C,10,88*,-9,0,2,85*,48*,
CCOC(=O)N1CCN(C(=O)C[C@@H]2C(=O)N(Cc3ccc(OC)cc3)/C3=C/CCCCC[C@@]32C(=O)OCC)CC1,x,0,x,x,x,x,x,
Cc1noc(NS(=O)(=O)c2ccc(NC(=O)/C=C/c3ccc(Cl)cc3Cl)cc2)c1C,9,25,x,1,0,x,x,
N#Cc1ccc(N/N=C/c2ccccc2)c([N+](=O)[O-])c1,11,-1,12,14,4,x,x,
O=C(CSc1nnc(SCc2cccc3ccccc23)s1)Nc1ccc(S(=O)(=O)Nc2nccs2)cc1,x,80*,x,x,x,77*,43*,
N#CCC(=O)Nc1sc2c(c1C(N)=O)CCCC2,1,35*,25,1,0,3,4.5*,
CC1(C(=O)NS(=O)(=O)c2ccccc2Cl)CCN1C(=O)CCc1ccc(Cl)cc1Cl (centres undefined),-2,47*,x,-1,-3,36*,7.3*,
Cc1nc2cc(C(=O)N3CCN(C(=O)OCc4ccccc4)CC3)ccc2n1C1CCCC1,x,0,x,x,x,x,x,
SMILES,NadD inh,rCAG binder,Scp1 inh,LMPTP inh,STEP inh,rCAG bind conf,dCAG dye counter,others
CCOc1ccccc1C(=O)Nc1ccc2nc(C)[nH]c(=O)c2c1,x,3,x,x,x,x,x,
C=CCn1c(COc2ccc(C)cc2)nnc1SCC(=O)c1ccc(-c2ccccc2)cc1,x,9,x,x,x,x,x,
CCCCNC(=O)NS(=O)(=O)c1ccc(NC(=O)CSc2ncnc3scc(-c4ccc(C)cc4)c23)cc1,x,77*,x,x,x,70*,32*,dCAG dye DR=i
CC(C)C[C@@H]1COc2cc(Br)ccc2S(=O)(=O)N1Cc1cn(CC2CCCCC2)nn1,x,0,x,x,x,x,x,
O=C(/C=C/c1ccc2c(c1)OCO2)Nc1c(C(=O)O)[nH]c2ccccc12,1,45*,-7,-1,8,38*,13*,
Cc1ccc(F)c(S(=O)(=O)NC(=O)C2(C)CCN2C(=O)CC(c2ccccc2)c2ccccc2)c1 (centres undefined),2,49*,x,-2,-1,43*,12*,
Cc1cc(=O)n2[nH]c(C)c(-c3ccccc3)c2n1,-4,3,-4,-1,-15,x,x,
CN1C(=O)c2cc(NC(=O)Cc3cccs3)ccc2OC[C@@H]2O[C@@H](CC(=O)N[C@H]3CCN(Cc4ccccc4)C3)CC[C@@H]21,x,5,x,x,x,x,x,
Cc1noc(NS(=O)(=O)c2ccc(NC(=O)/C=C/c3ccccc3)cc2)c1C,-5,39*,-5,0,-1,37*,6.7*,
O=c1cc(-c2c(O)c3ccccc3n(Cc3ccccc3)c2=O)[nH][nH]1,1,47*,-12,2,7,22,8.3*,
COc1ccc(C)cc1NC(=S)NNC(=O)c1c(Br)cnn1C,-10,54*,0,0,-2,25,4.4*,
Nc1cc2cccnc2cc1Cl,0,41*,-8,40,0,5,1,
CCc1nnn2c1Cn1c3ccccc3c(=O)n1[C@@H](C(C)C)C2,x,-1,x,x,x,x,x,

# Screens deposited in PubChem BioAssay by several laboratories.
